Series [1] concerns HMV-2 cell line. In words: Antimelanogenic activity against human HMVII cells assessed as melanin content in cell lysate at 100 uM relative to control. Format: functional. Summed up: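 HMV-II human melanoma cells were cultured for 5 days with test sample or DMSO. Melanin pellets were collected from cell lysates, and total melanin content was expressed relative to the DMSO control.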

Series [2] is filed under the species Danio rerio. In words: Antimelanogenic activity against zebrafish embryo assessed as whitening efficacy at 10 uM. Format: functional, organism-based.
The species named for series [3] is Danio rerio. In words: Antimelanogenic activity against zebrafish embryo assessed as whitening efficacy. Format: functional, organism-based. Summed up:
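Synchronized zebrafish embryos were treated with compound and scored for pigmentation. Controls received 0.1% DMSO or 0.2 mM PTU.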

The test system of series [4] is HMV-2 cell line. In words: Antimelanogenic activity against human HMVII cells assessed as change in melanin colour from black to brown. The series is classed as functional, cell-based.
Series [5] concerns HMV-2 cell line. Briefly: Antimelanogenic activity against human HMVII cells assessed as melanin content in cell lysate at 1 uM relative to control. Format: functional. An outline of the steps:
(§1)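 Human melanoma HMV-II cells were exposed to compound at 1, 10 or 20 µM. Melanin was pelleted from cell lysates, and total melanin content was expressed relative to the DMSO-treated control.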

Series [6] relates to HMV-2 cell line. In words: Antimelanogenic activity against human HMVII cells assessed as melanin content in cell lysate at 10 uM relative to control. Format: functional. An outline of the steps:
as §1

In series [7] the test system is HMV-2 cell line. In words: Antimelanogenic activity against human HMVII cells assessed as melanin content in cell lysate at 20 uM relative to control. The series is classed as functional. Summed up: as §1
Series [8] deals with HMV-2 cell line. Briefly: Antimelanogenic activity against human HMVII cells assessed as reduction in TRP1 mRNA level at 1 to 20 uM measured after 24 hrs by RT-PCR analysis. Format: functional, cell-based. An outline of the steps:
(§2)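 HMV-II melanoma cells were treated with compound for 24 h. MITF, TRP-1 and TRP-2 mRNA levels were then quantified by real-time RT-PCR.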

Series [9] has as its system HMV-2 cell line. Briefly: Antimelanogenic activity against human HMVII cells assessed as reduction in melanin content in cell lysate. Format: functional, cell-based. An outline of the steps: as §1
In series [10] the test system is HMV-2 cell line. In words: Antimelanogenic activity against human HMVII cells assessed as reduction in TRP2 mRNA level at 1 to 20 uM measured after 24 hrs by RT-PCR analysis. Format: functional, cell-based. Summed up:
as §2

The subject of series [11] is HMV-2 cell line. In words: Antimelanogenic activity against human HMVII cells assessed as reduction in MITF mRNA level at 1 to 20 uM measured after 24 hrs by RT-PCR analysis. Format: functional, cell-based. An outline of the steps:
as §2

Series [12] has as its system HMV-2 cell line. In words: Antimelanogenic activity against human HMVII cells assessed as reduction in tyrosinase mRNA level at 10 to 20 uM measured after 24 hrs by RT-PCR analysis. Format: functional, cell-based.
Series [13] has as its system HMV-2 cell line. In words: Cytotoxicity against human HMVII cells assessed as decrease in cell survival at 20 uM measured after 5 days by Cytox-reagent based relative to control. The conditions noted are these: hmv-2, 120 h. An outline of the steps: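 HMV-II cells were seeded at 7,500 cells/well and cultured 24 h, then exposed to compound for 5 days. Viability was read with CytoX reagent.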

Series [14] in a line: Toxicity against human eye assessed as effect on tissue viability up to 50 uM measured after 30 mins by MTT assay. The conditions noted are these: 0.5 h. Format: tissue-based. Summed up:
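Reconstructed human ocular tissue (Neoderm-CD) was exposed to compound up to 50 µM and stained with MTT (1 mg/mL) for 30 min. Formazan was extracted with isopropanol and absorbance read at 570 nm.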

Series [15] can be described thus: Toxicity against human skin assessed as effect on tissue viability up to 50 uM measured after 3 hrs by MTT assay.

Molecules are shown by their SMILES. Calls of active or inactive are those of the source. The calls are words filed in the database; no cut-off is given here. Where only a bound is given, the exact number is not on record here.

In the case of `OC[C@H]1O[C@@H](Oc2ccc(O)cc2)[C@H](O)[C@@H](O)[C@@H]1O` [ARBUTIN], the Activity with HMV-2 cell line [1] turned out to be 85.6%.

In the case of `c1ccc(Sc2nccc3ccccc23)nc1`, the outcome in the series listed under Danio rerio [2] was Active. On to `c1ccc(Sc2nccc3ccccc23)cc1`, for which, in the series filed under Danio rerio [2], the outcome was Active. Besides, the Activity entry in the series listed under Danio rerio [3] is “Dose-dependent effect”. Consider `Fc1ccc(Nc2nccc3ccccc23)cc1`, for which the outcome in the series filed under Danio rerio [2] was inactive.

On to `c1cnc(Sc2nccc3ccccc23)nc1`, for which the result in the series listed under Danio rerio [2] was Active.

On to `CCOC(=O)c1ccc(Sc2nccc3ccccc23)cc1`, for which the outcome in the series filed under Danio rerio [2] was Active. In the case of `Fc1ccc(Sc2ncnc3cc[nH]c23)cc1`, the result in the series listed under Danio rerio [2] was Active.

Take `Fc1ccc(Sc2ncnc3[nH]cnc23)cc1`: in the series listed under Danio rerio [2], the outcome was inactive. On to `FC(F)(F)c1ccc(Sc2nccc3ccccc23)cc1`, for which the outcome in the series listed under Danio rerio [2] was inactive. For `Fc1ccccc1Sc1nccc2ccccc12`, the result in the series filed under Danio rerio [2] was Active. `Cc1ccc(Sc2nccc3ccccc23)cc1`: the outcome in the series listed under Danio rerio [2] was Active.

In the case of `c1ccc2c(Sc3nc4ccccc4[nH]3)nccc2c1`, in the series listed under Danio rerio [2], the result was Active. On to `c1ccc2c(Sc3nccc4ccccc34)nccc2c1`, for which the outcome in the series filed under Danio rerio [2] was Active. Regarding `Clc1ccc(Sc2nccc3ccccc23)cc1`, the outcome in the series filed under Danio rerio [2] was Active.

As to `O=c1cc(CO)occ1O` [KOJIC ACID], the Activity in the series with HMV-2 cell line [1] was 45.9%. Regarding `c1ccc2c(Sc3nc4ccccc4s3)nccc2c1`, the result in the series listed under Danio rerio [2] was inactive.

Regarding `Fc1ccc(Oc2nccc3ccccc23)cc1`, in the series filed under Danio rerio [2], the outcome was inactive. For `Fc1ccc(Sc2nccc3ccccc23)cc1`, the outcome in the series listed under Danio rerio [2] and with HMV-2 cell line [4] was Active. The Activity result in the series listed under Danio rerio [3] is “Dose-dependent effect”; in the series on HMV-2 cell line [5], 67.6%; in the series with HMV-2 cell line [6] it was 31.3%; in the series with HMV-2 cell line [7], 14.6%; in the series on HMV-2 cell line [9], “Dose-dependent effect”; in the series on HMV-2 cell line [13], under 10%. For the same compound, the Activity result in series [14] and in [15] was “Non-Toxic” in each case. Also, the inhibition result with HMV-2 cell line [8], in the series with HMV-2 cell line [10], with HMV-2 cell line [11] and with HMV-2 cell line [12] was “Active” throughout.

For the compound `Nc1ccc(Sc2nccc3ccccc23)cc1`, in the series filed under Danio rerio [2], the result was Active. The same measure, in the same setting: with `Fc1ccc(Sc2[nH]cnc3nccc2-3)cc1` the entry was “Active”. As to `Fc1ccc(Sc2ncnc3c(Br)csc23)cc1`, the outcome in the series listed under Danio rerio [2] was Active. Further, the Activity entry in the series listed under Danio rerio [3] is “Dose-dependent effect”. As to `Fc1ccc(Sc2nccc3ccccc23)c(F)c1`, the outcome in the series filed under Danio rerio [2] was Active.

These data come from ChEMBL document CHEMBL4619757, “Identification of new arylsulfide derivatives as anti-melanogenic agents in a zebrafish model” (Bioorg Med Chem Lett, 2020).
